# Reference: ChEMBL document CHEMBL4765360, “Design, synthesis and biological evaluation of novel potent STAT3 inhibitors based on BBI608 for cancer therapy” (Eur J Med Chem, 2020)
# Activity calls are given as the source filed them. The calls are words filed in the database; no cut-off is given here.
# Legend:
# [1] = system: MDA-MB-231; assay: Induction of apoptosis in human MDA-MB-231 cells assessed as necrotic cells at 4 uM incubated for 24 hrs by annexin V-FITC and PI staining based flow cytometry analysis (reference value: 0.23 %); assay type: functional
# [2] = system: MDA-MB-231; assay: Induction of cell cycle arrest in human MDA-MB-231 cells assessed as G0/G1 phase accumulation at 2 uM incubated for 24 hrs by PI staining based flow cytometry analysis (reference value: 57.99 %); assay type: functional
# [3] = system: MDA-MB-231; assay: Antitumor activity against human MDA-MB-231 cells xenografted in BALB/c mouse assessed as reduction in tumor growth at 10 mg/kg, ip administered once daily for 21 days and measured on day 21 relative to control; assay type: functional; conditions: MDA-MB-231, ip, 504 h, time 21 day, read-out: TGI
# Method in brief: (§1)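 Female BALB/c nude mice, 5 weeks old (16–18 g), were given 5×10^6 MDA-MB-231 cells subcutaneously. At ~50 mm³, mice were randomized to three groups (n=6): vehicle, 5 or 10 mg/kg i.p. daily for 21 days. Tumor volume (length×width²/2) was measured every 3 days and body weight recorded. Tumors were excised and weighed at the end. TGI derived versus control; mean ± SEM.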
# [4] = system: MDA-MB-231; assay: Induction of cell cycle arrest in human MDA-MB-231 cells assessed as S phase accumulation at 1 uM incubated for 24 hrs by PI staining based flow cytometry analysis (reference value: 26.21 %); assay type: functional
# [5] = system: MDA-MB-231; assay: Antiproliferative activity against human MDA-MB-231 cells overexpressing STAT3 assessed as reduction in cell growth incubated for 48 hrs by CCK-8 assay; assay type: functional, cell-based; conditions: MDA-MB-231, 48 h
# Method in brief: (§2)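 Cells seeded at 5000-7000/well and allowed to settle for 8 h at 37 °C, 5% CO2. Graded compound concentrations were then added in triplicate (DMSO <0.1%) for 48 h. Medium was replaced with 10% CCK-8 for 4 h (MDA-MB-231, MDA-MB-468) or 1 h (HepG2), and A450 was read. IC50 is mean ± SD of at least three independent experiments. HepG2 was grown in high-glucose DMEM with 10% FBS.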
# [6] = system: MDA-MB-231; assay: Antitumor activity against human MDA-MB-231 cells xenografted in BALB/c mouse assessed as reduction in tumor growth at 5 mg/kg, ip administered once daily for 21 days and measured on day 21 relative to control; assay type: functional; conditions: MDA-MB-231, ip, 504 h, time 21 day, read-out: TGI; method in brief: as §1
# [7] = system: HepG2; assay: Antiproliferative activity against human HepG2 cells overexpressed STAT3 assessed as reduction in cell growth incubated for 48 hrs by CCK-8 assay; assay type: functional, cell-based; conditions: HepG2, 48 h; method in brief: as §2
# [8] = system: MDA-MB-231; assay: Antitumor activity against human MDA-MB-231 cells xenografted in BALB/c mouse assessed reduction in tumor weight at 10 mg/kg, ip administered once daily for 21 days and measured on day 21 relative to control; assay type: functional; design: scale not given: the % may be the effect or the level left; conditions: dose 10 mg/kg/day; time 21 day; method in brief: as §1
# [9] = system: MDA-MB-231; assay: Induction of cell cycle arrest in human MDA-MB-231 cells assessed as G2/M phase accumulation at 2 uM incubated for 24 hrs by PI staining based flow cytometry analysis (reference value: 15.80 %); assay type: functional
# [10] = system: MDA-MB-231; assay: Induction of apoptosis in human MDA-MB-231 cells assessed as necrotic cells at 2 uM incubated for 24 hrs by annexin V-FITC and PI staining based flow cytometry analysis (reference value: 0.23 %); assay type: functional
# [11] = system: MDA-MB-231; assay: Effect on STAT1 expression in human MDA-MB-231 cells at 0.75 to 3 uM incubated for 24 hrs by Western blot analysis; assay type: functional, cell-based; conditions: dose 0.75-3 µM
# Method in brief: (§3)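 MDA-MB-231 cells treated with a range of concentrations for 24 h. RIPA lysates with PMSF, 40 µg protein/lane, on 10% SDS-PAGE, then PVDF. Blocked in 5% milk/TBST for 2 h. Primary antibodies to STAT3, p-STAT3(Y705), STAT1, p-STAT1(Y701), c-Myc and Cyclin D1 overnight at 4 °C; GAPDH as loading control. HRP secondary for 1 h; ECL detection.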
# [12] = Toxicity in BALB/c mouse xenografted with human MDA-MB-231 cells assessed as effect on body weight loss at 5 to 10 mg/kg, ip administered once daily for 21 days and measured for 21 days; assay type: organism-based; conditions: in vivo, 504 h, dose 5-10 mg/kg/day, time 21 day; method in brief: as §1
# [13] = system: MDA-MB-231; assay: Induction of cell cycle arrest in human MDA-MB-231 cells assessed as G2/M phase accumulation at 1 uM incubated for 24 hrs by PI staining based flow cytometry analysis (reference value: 15.80 %); assay type: functional
# [14] = system: MDA-MB-231; assay: Induction of apoptosis in human MDA-MB-231 cells assessed as early apoptotic cells at 2 uM incubated for 24 hrs by annexin V-FITC and PI staining based flow cytometry analysis (reference value: 2.69 %); assay type: functional
# [15] = system: MDA-MB-231; assay: Induction of apoptosis in human MDA-MB-231 cells assessed as necrotic cells at 1 uM incubated for 24 hrs by annexin V-FITC and PI staining based flow cytometry analysis (reference value: 0.23 %); assay type: functional
# [16] = system: MDA-MB-468; assay: Antiproliferative activity against human MDA-MB-468 cells overexpressing STAT3 assessed as reduction in cell growth incubated for 48 hrs by CCK-8 assay; assay type: functional, cell-based; conditions: MDA-MB-468, 48 h; method in brief: as §2
# [17] = system: MDA-MB-231; assay: Induction of apoptosis in human MDA-MB-231 cells assessed as viable cells at 4 uM incubated for 24 hrs by annexin V-FITC and PI staining based flow cytometry analysis (reference value: 93.37 %); assay type: functional; conditions: read-out: Activity
# [18] = system: MDA-MB-231; assay: Induction of apoptosis in human MDA-MB-231 cells assessed as late apoptotic cells at 1 uM incubated for 24 hrs by annexin V-FITC and PI staining based flow cytometry analysis (reference value: 3.72 %); assay type: functional
# [19] = system: MDA-MB-231; assay: Induction of cell cycle arrest in human MDA-MB-231 cells assessed as G2/M phase accumulation at 4 uM incubated for 24 hrs by PI staining based flow cytometry analysis (reference value: 15.80 %); assay type: functional
# [20] = system: MDA-MB-231; assay: Induction of cell cycle arrest in human MDA-MB-231 cells assessed as S phase accumulation at 4 uM incubated for 24 hrs by PI staining based flow cytometry analysis (reference value: 26.21 %); assay type: functional
# [21] = system: MDA-MB-231; assay: Induction of cell cycle arrest in human MDA-MB-231 cells assessed as S phase accumulation at 2 uM incubated for 24 hrs by PI staining based flow cytometry analysis (reference value: 26.21 %); assay type: functional
# [22] = target: T1, Signal transducer and activator of transcription 3 (Homo sapiens, UniProt P40763); assay: Inhibition of STAT3 in human MDA-MB-231 cells assessed as reduction in Cyclin D1 expression incubated for 24 hrs by Western blot analysis; assay type: cell-based; conditions: dose 0.75-3 µM; method in brief: as §3
# T1 sequence (P40763 whole entry): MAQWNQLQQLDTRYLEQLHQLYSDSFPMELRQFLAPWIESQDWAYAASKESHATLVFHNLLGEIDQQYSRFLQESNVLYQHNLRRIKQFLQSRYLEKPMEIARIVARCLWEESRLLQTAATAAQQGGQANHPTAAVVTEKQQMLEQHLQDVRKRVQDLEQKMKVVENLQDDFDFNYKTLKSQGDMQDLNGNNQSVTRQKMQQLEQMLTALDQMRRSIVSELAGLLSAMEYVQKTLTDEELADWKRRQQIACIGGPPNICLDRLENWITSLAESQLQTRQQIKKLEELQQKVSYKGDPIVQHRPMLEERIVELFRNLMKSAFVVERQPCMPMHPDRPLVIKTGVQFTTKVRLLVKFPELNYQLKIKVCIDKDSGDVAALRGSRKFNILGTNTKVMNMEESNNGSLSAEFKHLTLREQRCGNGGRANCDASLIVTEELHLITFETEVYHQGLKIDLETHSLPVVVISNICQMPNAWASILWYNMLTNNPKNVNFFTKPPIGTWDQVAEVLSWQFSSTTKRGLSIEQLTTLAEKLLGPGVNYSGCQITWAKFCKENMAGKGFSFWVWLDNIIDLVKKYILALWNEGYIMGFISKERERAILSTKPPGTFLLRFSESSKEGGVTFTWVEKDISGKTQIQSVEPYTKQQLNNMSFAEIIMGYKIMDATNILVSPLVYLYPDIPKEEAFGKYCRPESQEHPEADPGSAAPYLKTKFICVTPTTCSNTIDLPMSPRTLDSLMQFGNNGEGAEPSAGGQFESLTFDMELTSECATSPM
# [23] = system: MDA-MB-231; assay: Induction of cell cycle arrest in human MDA-MB-231 cells assessed as increase in S phase accumulation incubated for 24 hrs by PI staining based flow cytometry analysis; assay type: functional; conditions: dose 1-4 µM
# [24] = target: T1, Signal transducer and activator of transcription 3; assay: Inhibition of STAT3 in human MDA-MB-231 cells assessed as reduction in STAT3 Y705 phosphorylation incubated for 24 hrs by Western blot analysis; assay type: cell-based; conditions: dose 0.75-3 µM; method in brief: as §3
# [25] = system: MDA-MB-231; assay: Induction of apoptosis in human MDA-MB-231 cells assessed as late apoptotic cells at 2 uM incubated for 24 hrs by annexin V-FITC and PI staining based flow cytometry analysis (reference value: 3.72 %); assay type: functional
compound,measurement,setting,value
COc1ccc(NC2=CC(=O)c3cc(C(C)=O)oc3C2=O)cc1,Activity,[1],0.77%
same,Activity,[2],40.49%
same,inhibition in vivo at 10 mg/kg/day,[3],54.6%
same,Activity,[4],34.31%
same,IC50,[5],670 nM
same,inhibition in vivo at 5 mg/kg/day,[6],8.42%
same,IC50,[7],1240 nM
same,Activity,[8],45.19%
same,Activity,[9],13.3%
same,Activity,[10],0.38%
same,Activity,[11],inactive
same,Activity,[12],Non-Toxic
same,Activity,[13],16.27%
same,Activity,[14],4.69%
same,Activity,[15],0.41%
same,IC50,[16],770 nM
same,viability at 4 µM,[17],67%
same,Activity,[18],6.51%
same,Activity,[19],7.52%
same,Activity,[20],57.09%
same,Activity,[21],46.21%
same,inhibition,[22],Dose-dependent effect
same,Activity,[23],Dose-dependent effect
same,inhibition,[24],Dose-dependent effect
same,Activity,[25],12.69%
